# Reference: ChEMBL document CHEMBL4376875, “Synthesis and Biological Evaluation of B-Cell Lymphoma 6 Inhibitors of N-Phenyl-4-pyrimidinamine Derivatives Bearing Potent Activities against Tumor Growth” (J Med Chem, 2020)
# Active and inactive are the calls of the source. No cut-off for these calls is given here.
# Legend:
# SUD4 [1] = assay: Antiproliferative activity against human SUDHL4 cells assessed as reduction in living cells incubated for 48 hrs by Edu based flow cytometry analysis; assay type: functional, cell-based
# Outline: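 SUDHL4 cells were treated for 48 h, then pulsed with 10 μM EdU for 2 h, fixed, permeabilized and stained with EdU/Alexa Fluor Azide 488 for 30 min. Living and S-phase cells were counted by flow cytometry. Triplicate.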
# Mus musculus [2] = assay: In vivo inhibition of GC formation in NP-CGG immunized C57BL/6 mouse assessed as splenic GC B cells (GL7+FAS+B220+) at 10 mg/kg, iv administered 3 days once for 12 days starting from 2 days after NP-CGG addition by flow cytometry (reference value: 1.97%); assay type: functional; parameters: scale not given: the % may be the effect or the level left
# [3] = Toxicity in SCID mouse xenografted with human SUDHL4 cells assessed as adverse effect on heart morphology at 5 to 10 mg/kg, iv administered 3 days once for 15 days by H and E staining analysis; assay type: organism-based; details: in vivo
# Outline: (§1)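 Male SCID mice, 6 weeks old, received 1 × 10⁷ SUDHL4 cells s.c. At about 100 mm³, mice were randomized (n = 7) to vehicle (20% 2-hydroxypropyl-β-cyclodextrin) or 5 or 10 mg/kg every 3 days i.v. for 15 days. Body weight and caliper volume (L × W² × 0.52) were recorded every 3 days. At sacrifice, tissues were fixed in 4% paraformaldehyde and paraffin-embedded for H&E or Ki67 IHC. Tumor mRNA was assayed by qPCR.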
# Toledo [4] = assay: Effect on p53 mRNA expression in BCL6-negative human Toledo cells at 1.25 to 5 uM incubated for 24 hrs by RT-PCR analysis; assay type: functional, cell-based
# Outline: (§2)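 Toledo cells (BCL6-independent) were exposed to 1.25, 2.50 or 5.00 μM for 24 h, then mRNA was collected. Target-gene transcripts were quantified by real-time quantitative PCR against vehicle control.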
# [5] = Toxicity in SCID mouse xenografted with human SUDHL4 cells assessed as adverse effect on lungs morphology at 5 to 10 mg/kg, iv administered 3 days once for 15 days by H and E staining analysis; assay type: organism-based; details: in vivo; outline: as §1
# Toledo [6] = details: Homo sapiens, 0.25 to 2 uM
# Mus musculus [7] = organism: Mus musculus; details: C57BL/6, 10 mg/kg
# Mus musculus [8] = organism: Mus musculus; details: C57BL/6, 10 mg/kg; remark: listed apart in the source
# Toledo [9] = assay: Effect on ATR mRNA expression in BCL6-negative human Toledo cells at 1.25 to 5 uM incubated for 24 hrs by RT-PCR analysis; assay type: functional, cell-based; outline: as §2
# DOHH-2 = assay: Antiproliferative activity against human DOHH2 cells assessed as reduction in cell viability incubated for 72 hrs by CCK8 assay; details: DOHH-2, 72 h
# SUD4 [10] = assay: Antiproliferative activity against human SUDHL4 cells assessed as living cells and S phase cells at 0.625 uM incubated for 48 hrs by Edu based flow cytometry analysis (reference value: 48.3%)
# SUD4 [11] = assay: Induction of apoptosis in human SUDHL4 cells assessed as late apoptotic cells at 1.25 uM incubated for 48 hrs by annexin V-FITC and propidium iodide staining based flow cytometry analysis (reference value: 1.39%); assay type: functional
# Mus musculus [12] = assay: Upregulation of CD69 mRNA expression in SCID mouse xenografted with human SUDHL4 cells at 5 to 10 mg/kg, iv administered 3 days once for 15 days by qPCR analysis; assay type: functional, organism-based; outline: as §1
# SUD4 [13] = assay: Antiproliferative activity against human SUDHL4 cells assessed as living cells and S phase cells at 1.25 uM incubated for 48 hrs by Edu based flow cytometry analysis (reference value: 48.3%)
# PNT1A = assay: Cytotoxicity against human PNT1A cells assessed as reduction in cell viability incubated for 72 hrs by CCK8 assay
# Toledo [14] = assay: Antiproliferative activity against BCL6-negative human Toledo cells assessed as reduction in cell viability incubated for 72 hrs by CCK8 assay
# [15] = Metabolic stability in human liver microsomes assessed as intrinsic clearance per mg of protein; assay type: ADME, Microsome; details: read-out: CLH
# Outline: (§3)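 Incubation with human liver microsomes. Intrinsic clearance was scaled to liver using 45 mg microsomal protein per g liver and 20 g liver per kg body weight. Half-life was also determined.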
# [16] = Toxicity in SCID mouse xenografted with human SUDHL4 cells assessed as reduction in body weight at 5 to 10 mg/kg, iv administered 3 days once for 15 days and measured every 3 days; assay type: organism-based; details: in vivo; outline: as §1
# [17] = Metabolic stability in human liver microsomes assessed as half life; assay type: ADME, Microsome; outline: as §3
# Toledo [18] = assay: Effect on CD80 mRNA expression in BCL6-negative human Toledo cells at 1.25 to 5 uM incubated for 24 hrs by RT-PCR analysis; assay type: functional, cell-based; outline: as §2
# [19] = Protein binding in human plasma; assay type: ADME, cell-free; details: read-out: PPB (converted)
# Outline: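 Human plasma protein binding was measured by a contract laboratory.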
# SUD4 [20] = assay: Induction of apoptosis in human SUDHL4 cells assessed as early apoptotic cells at 1.25 uM incubated for 48 hrs by annexin V-FITC and propidium iodide staining based flow cytometry analysis (reference value: 2.62%); assay type: functional
# SUD4 [21] = assay: Induction of apoptosis in human SUDHL4 cells assessed as early apoptotic cells at 0.625 uM incubated for 48 hrs by annexin V-FITC and propidium iodide staining based flow cytometry analysis (reference value: 2.62%); assay type: functional
# [22] = Toxicity in SCID mouse xenografted with human SUDHL4 cells assessed as adverse effect on kidney morphology at 5 to 10 mg/kg, iv administered 3 days once for 15 days by H and E staining analysis; assay type: organism-based; details: in vivo; outline: as §1
# Toledo [23] = assay: Effect on CXCR4 mRNA expression in BCL6-negative human Toledo cells at 1.25 to 5 uM incubated for 24 hrs by RT-PCR analysis; assay type: functional, cell-based; outline: as §2
# SUD4 [24] = assay: Antiproliferative activity against human SUDHL4 cells assessed as living cells and S phase cells at 2.5 uM incubated for 48 hrs by Edu based flow cytometry analysis (reference value: 48.3%)
# SUD4 [25] = assay: Induction of apoptosis in human SUDHL4 cells incubated for 48 hrs by annexin V-FITC and propidium iodide staining based flow cytometry analysis; assay type: functional, cell-based
# Mus musculus [26] = assay: Upregulation of CXCR4 mRNA expression in SCID mouse xenografted with human SUDHL4 cells at 5 to 10 mg/kg, iv administered 3 days once for 15 days by qPCR analysis; assay type: functional, organism-based; outline: as §1
# Mus musculus [27] = assay: Upregulation of ATR mRNA expression in SCID mouse xenografted with human SUDHL4 cells at 5 to 10 mg/kg, iv administered 3 days once for 15 days by qPCR analysis; assay type: functional, organism-based; outline: as §1
# SUD4 [28] = assay: Induction of apoptosis in human SUDHL4 cells assessed as late apoptotic cells at 0.625 uM incubated for 48 hrs by annexin V-FITC and propidium iodide staining based flow cytometry analysis (reference value: 1.39%); assay type: functional
# SUD4 [29] = assay: Antitumor activity against human SUDHL4 cells xenografted in SCID mouse assessed as reduction in tumor growth at 5 mg/kg, iv administered 3 days once for 15 days and measured every 3 days; assay type: functional, organism-based; outline: as §1
smiles,measurement,setting,value
COc1cc(Nc2nc(N3C[C@@H](C)N[C@@H](C)C3)ncc2F)ccc1NC(=O)c1ccc(C2=CCCC2)s1,Activity,SUD4 [1],Dose-dependent effect
same,Activity,Mus musculus [2],0.45%
same,Activity,[3],Non-Toxic
same,Activity,Toledo [4],inactive
same,Activity,[5],Non-Toxic
same,inhibition,Toledo [6],inactive
same,inhibition,Mus musculus [7],Active
same,inhibition,Mus musculus [8],Active
same,Activity,Toledo [9],inactive
same,IC50,DOHH-2,1210 nM
same,Activity,SUD4 [10],27.3%
same,Activity,SUD4 [11],12.5%
same,Activity,Mus musculus [12],Active
same,Activity,SUD4 [13],12.5%
same,IC50,PNT1A,8.13 µM
same,IC50,Toledo [14],3.25 µM
same,microsomal CLint,[15],< 9.6 µL/min/mg
same,Activity,[16],Non-Toxic
same,half-life,[17],> 60 min
same,Activity,Toledo [18],inactive
same,fraction unbound,[19],0.076
same,Activity,SUD4 [20],3.57%
same,Activity,SUD4 [21],3.42%
same,Activity,[22],Non-Toxic
same,Activity,Toledo [23],inactive
same,Activity,SUD4 [24],6.6%
same,Activity,SUD4 [25],Dose-dependent effect
same,Activity,Mus musculus [26],Active
same,Activity,Mus musculus [27],Active
same,Activity,SUD4 [28],3.35%
same,Activity,SUD4 [29],Active
